Assay results published in ChEMBL document CHEMBL1154475, “1,3,4-Oxadiazole/thiadiazole and 1,2,4-triazole derivatives of biphenyl-4-yloxy acetic acid: synthesis and preliminary evaluation of biological properties” (Eur J Med Chem, 2008).

Experiments:
Rattus norvegicus [1] = test: Antiinflammatory activity in Wistar rat assessed as inhibition of carrageenan-induced paw edema administered orally at equimolar oral dose relative to 10 mg/kg flurbiprofen measured after 4 hrs of carrageenan challenge; format: functional
Outline: (§1)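 Adult Wistar rats of either sex, 150–200 g, n=6 per group, fasted 24 h with water allowed. Dosed orally in 0.5% CMC 1 h before 0.1 ml of 1% carrageenan in saline was injected subplantar into the right hind paw. Paw volume was read by plethysmometer at baseline, 3 h and 4 h. % inhibition = (Vc − Vt)/Vc × 100. ANOVA with Dunnett's test.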

Rattus norvegicus [2] = test: Antiinflammatory activity in Wistar rat assessed as inhibition of carrageenan-induced paw edema administered orally at equimolar oral dose relative to 10 mg/kg flurbiprofen measured after 3 hrs of carrageenan challenge; format: functional; outline: as §1
Rattus norvegicus [3] = test: Hepatotoxicity in po dosed Wistar albino rat assessed as serum glutamate oxaloacetate transaminase activity administered at equimolar oral dose relative to 10 mg/kg flurbiprofen after 15 days; format: toxicity, organism-based; set-up: dose 10 mg/kg, route oral; conditions: in vivo, 360 h
Outline: (§2)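 Wistar albino rats of either sex, 150–200 g, n=6 per group, given oral doses in 0.5% w/v CMC once daily for 15 days; controls received vehicle. Retro-orbital blood was clotted 45 min at room temperature and serum separated by centrifugation at 2500 rpm for 15 min for the biochemical assays. ANOVA with Dunnett's test against control.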

Rattus norvegicus [4] = organism: Rattus norvegicus; test: Inhibition of lipid peroxidation in rat assessed as malondialdehyde level per 100 mg of tissue; format: functional, organism-based
Outline: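 Gastric mucosa taken from the ulcerogenicity rats was scraped, weighed (100 mg) and homogenized in ice-cold 1.15% KCl. SDS, acetate buffer pH 3.5 and 0.8% TBA were added and the mixture heated at 95 °C for 60 min. It was extracted with n-butanol:pyridine (15:1), centrifuged, and the organic layer read at 532 nm. Results given as nmol MDA/100 mg tissue (ε 1.56 × 10⁵ cm⁻¹ M⁻¹).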

Rattus norvegicus [5] = test: Gastrointestinal toxicity in rat assessed as gastric mucosal damage severity index administered at equimolar oral dose relative to 30 mg/kg flurbiprofen; format: organism-based, Gastric mucosa; set-up: dose 30 mg/kg, route oral; conditions: in vivo
Outline: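 Wistar rats, n=6 per group, food withdrawn 24 h before oral dosing in 0.5% CMC, then given normal diet for 17 h before sacrifice. Stomachs were opened along the greater curvature and scored under a magnifier (0.5 redness to 3.0 for >5 ulcers). Severity index = mean treated score minus mean control score.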

Rattus norvegicus [6] = test: Hepatotoxicity in po dosed Wistar albino rat assessed as total albumin content administered at equimolar oral dose relative to 10 mg/kg flurbiprofen after 15 days; format: toxicity, organism-based; set-up: dose 10 mg/kg, route oral; conditions: in vivo, 360 h; outline: as §2
Rattus norvegicus [7] = test: Hepatotoxicity in po dosed Wistar albino rat assessed as serum glutamate pyruvate transaminase activity administered at equimolar oral dose relative to 10 mg/kg flurbiprofen after 15 days; format: toxicity, organism-based; set-up: dose 10 mg/kg, route oral; conditions: in vivo, 360 h; outline: as §2
Rattus norvegicus [8] = test: Hepatotoxicity in po dosed Wistar albino rat assessed as total protein content administered at equimolar oral dose relative to 10 mg/kg flurbiprofen after 15 days; format: toxicity, organism-based; set-up: dose 10 mg/kg, route oral; conditions: in vivo, 360 h; outline: as §2
Mus musculus = test: Analgesic activity in Swiss albino mouse assessed as inhibition of tail withdrawal administered orally at equimolar oral dose relative to 10 mg/kg flurbiprofen after 4 hrs; format: functional
Outline: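 Tail immersion in Swiss albino mice of either sex, 25–30 g, n=6 per group, dosed orally as a suspension in 0.5% w/v CMC. The lower 5 cm of the tail was dipped in water held at 55 ± 0.5 °C. Reaction time (s) to tail withdrawal was recorded before dosing and 4 h after, with a 10 s cut-off.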

Row | SMILES | inhibition in vivo (Rattus norvegicus [1]) | inhibition in vivo (Rattus norvegicus [2]) | also measured
1 | Clc1ccc(Nc2nnc(COc3ccc(-c4ccccc4)cc3)s2)cc1 | 54.5% | 52.3% | 
2 | Clc1ccc(-c2nnc(COc3ccc(-c4ccccc4)cc3)o2)c(Cl)c1 | 57.6% | 56.1% | 
3 | Fc1ccc(Nc2nnc(COc3ccc(-c4ccccc4)cc3)s2)cc1 | 29.5% | 27.3% | 
4 | Sc1nnc(COc2ccc(-c3ccccc3)cc2)n1-c1ccc(Cl)cc1 | 18.2% | 15.9% | 
5 | Clc1ccc(OCc2nnc(COc3ccc(-c4ccccc4)cc3)o2)c(Cl)c1 | 29.5% | 29.5% | 
6 | CCCCn1c(S)nnc1COc1ccc(-c2ccccc2)cc1 | 81.8% | 75% | Activity (Rattus norvegicus [3]): 138 U/ml; Activity (Rattus norvegicus [4]): 5.19 nmol; UI (Rattus norvegicus [5]): 0.666; Activity (Rattus norvegicus [6]): 0.71 g/dL; Activity (Rattus norvegicus [7]): 22.67 U/ml; Activity (Rattus norvegicus [8]): 1.82 g/dL; inhibition in vivo (Mus musculus): 58.2%
7 | COc1ccc2cc(C(C)c3nnc(COc4ccc(-c5ccccc5)cc4)o3)ccc2c1 (configuration not stated) | 25% | 25% | 
8 | Cc1ccccc1Nc1nnc(COc2ccc(-c3ccccc3)cc2)s1 | 29.5% | 25% | 
9 | Cc1ccc(-n2c(S)nnc2COc2ccc(-c3ccccc3)cc2)c(C)c1 | 54.5% | 54.5% | 
10 | Fc1ccc(-n2c(S)nnc2COc2ccc(-c3ccccc3)cc2)cc1 | 79.5% | 75% | Activity (Rattus norvegicus [4]): 5.34 nmol; UI (Rattus norvegicus [5]): 0.833; inhibition in vivo (Mus musculus): 30.5%
11 | CCCCNc1nnc(COc2ccc(-c3ccccc3)cc2)s1 | 27.3% | 27.3% | 
12 | CC(C(=O)O)c1ccc(-c2ccccc2)c(F)c1 (configuration not stated) [FLURBIPROFEN] | 79.5% | 75% | Activity (Rattus norvegicus [4]): 7.51 nmol; UI (Rattus norvegicus [5]): 1.666; inhibition in vivo (Mus musculus): 69.5%
13 | CCCCNc1nnc(COc2ccc(-c3ccccc3)cc2)o1 | 15.9% | 15.9% | 
14 | Fc1ccc(Nc2nnc(COc3ccc(-c4ccccc4)cc3)o2)cc1 | 52.3% | 52.3% | 
15 | Clc1ccccc1-c1nnc(COc2ccc(-c3ccccc3)cc2)o1 | 63.6% | 59.1% | 
16 | Brc1ccc(Nc2nnc(COc3ccc(-c4ccccc4)cc3)s2)cc1 | 63.6% | 63.6% | 
17 | Clc1ccc(-c2nnc(COc3ccc(-c4ccccc4)cc3)o2)cc1 | 77.3% | 75% | Activity (Rattus norvegicus [4]): 5.88 nmol; UI (Rattus norvegicus [5]): 1; inhibition in vivo (Mus musculus): 16.9%
18 | CC(C)Cc1ccc(C(C)c2nnc(COc3ccc(-c4ccccc4)cc3)o2)cc1 (configuration not stated) | 79.5% | 77.3% | Activity (Rattus norvegicus [3]): 141.09 U/ml; Activity (Rattus norvegicus [4]): 5.28 nmol; UI (Rattus norvegicus [5]): 0.75; Activity (Rattus norvegicus [6]): 1.72 g/dL; Activity (Rattus norvegicus [7]): 29.17 U/ml; Activity (Rattus norvegicus [8]): 1.92 g/dL; inhibition in vivo (Mus musculus): 72.8%
19 | Cc1ccc(Nc2nnc(COc3ccc(-c4ccccc4)cc3)s2)c(C)c1 | 56.8% | 56.8% | 
20 | Sc1nnc(COc2ccc(-c3ccccc3)cc2)n1-c1ccc(Br)cc1 | 31.8% | 31.8% | 
21 | Cc1ccccc1-n1c(S)nnc1COc1ccc(-c2ccccc2)cc1 | 59.1% | 56.8% | 
22 | c1ccc(-c2ccc(OCc3nnc(-c4ccccc4)o3)cc2)cc1 | 18.2% | 18.2% | 
